Laboratory results reported in ChEMBL document CHEMBL3414437, “Synthesis of CDDO-amino acid-nitric oxide donor trihybrids as potential antitumor agents against both drug-sensitive and drug-resistant colon cancer” (J Med Chem, 2015).
The source made the active and inactive calls. The rule behind the calls is not given here.

Experiments:
[1] = test system: HCT-8; experiment: Inhibition of HIF-1alpha protein expression in human HCT8 cells at 1 uM incubated for 24 hrs by Western blotting method; assay type: functional, cell-based
In short: (§1)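 Cells (1 x 10^6) grown 24 h in 6 cm dishes, then exposed in duplicate for 24 h to 0.25, 0.5 or 1 µM compound, with or without PTIO. Lysates (20 µg/lane) were run on 7.5% SDS-PAGE, blotted to PVDF and blocked in 5% milk. HRP secondaries with ECL detection; bands quantified by densitometry against β-actin or GAPDH. Three separate experiments, mean ± SD.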

[2] = target: Signal transducer and activator of transcription 3 (Homo sapiens) (UniProt P40763); experiment: Inhibition of STAT3 protein phosphorylation in human HCT8 cells at 1 uM incubated for 24 hrs by Western blotting method; assay type: cell-based; details: HCT-8; in short: as §1
[3] = test system: Mus musculus; experiment: Toxicity in nude BALB/c mouse xenografted with FU-resistant human HCT8 cells assessed as abnormal size changes in kidney at 59.4 umol/kg administered as via oral gavage daily for 21 days; assay type: organism-based, HCT-8; details: in vivo, 504 h
In short: (§2)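 Male BALB/c nude mice aged 6-8 weeks, implanted s.c. in the right flank with HCT-8/5-FU cells (2 × 10^6). Once tumors reached 180-200 mm3 (days 9-11), randomized to daily gavage for 21 days in cremophor-EL/DMSO/PBS (1:1:8), 0.2 mL. At the end, liver, kidney, lung and heart checked for size, colour and weight. n = 8 per group.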

[4] = test system: Mus musculus; experiment: Toxicity in nude BALB/c mouse xenografted with FU-resistant human HCT8 cells assessed as abnormal size changes in liver at 59.4 umol/kg administered as via oral gavage daily for 21 days; assay type: organism-based, HCT-8; details: in vivo, 504 h; in short: as §2
[5] = test system: HCT-8; experiment: Inhibition of ERK protein phosphorylation in human HCT8 cells at 1 uM incubated for 24 hrs by Western blotting method; assay type: cell-based; in short: as §1
[6] = test system: HCT-8; experiment: Inhibition of P-gp protein expression in FU-resistant human HCT8 cells at 1 uM incubated for 24 hrs by Western blotting method; assay type: functional, cell-based; in short: as §1
[7] = test system: Mus musculus; experiment: Toxicity in nude BALB/c mouse xenografted with FU-resistant human HCT8 cells assessed as abnormal color changes in liver at 59.4 umol/kg administered as via oral gavage daily for 21 days; assay type: organism-based, HCT-8; details: in vivo, 504 h; in short: as §2
[8] = test system: Mus musculus; experiment: Toxicity in nude BALB/c mouse xenografted with FU-resistant human HCT8 cells assessed as abnormal weight changes in heart at 59.4 umol/kg administered as via oral gavage daily for 21 days; assay type: organism-based, HCT-8; details: in vivo, 504 h; in short: as §2
[9] = test system: Mus musculus; experiment: Toxicity in male ICR mouse assessed as body weight level at 2.38 x 10^3 umol/kg administered as single dose via oral gavage measured on day 14 post treatment (reference value: 19.5 +/- 0.85 g); assay type: organism-based; details: in vivo
[10] = test system: Mus musculus; experiment: Toxicity in nude BALB/c mouse xenografted with FU-resistant human HCT8 cells assessed as abnormal size changes in lung at 17.8 to 35.7 umol/kg administered as via oral gavage daily for 21 days; assay type: organism-based, HCT-8; details: in vivo, 504 h; in short: as §2
[11] = test system: HCT-8; experiment: Antiproliferative activity against 5-FU resistant human HCT8 cells assessed as inhibition of cell proliferation at 0.125 to 0.5 uM incubated for 72 hrs after 24 hrs of pre-treatment with 0.75 uM and 1 .5 uM pepT1 substrate Gly-Sar by MTT assay; assay type: functional, cell-based
In short: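 Cells pretreated with or without Gly-Sar (0.75 or 1.5 µM) for 24 h, then given a range of compound concentrations for 72 h. Proliferation inhibition measured by MTT.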

[12] = target: ATP-dependent translocase ABCB1 (Homo sapiens, UniProt P08183); experiment: Induction of nitrosylation of P-gp protein in FU-resistant human HCT8 cells at 0.25 to 1 uM incubated for 24 hrs by Western blotting method; assay type: cell-based; details: hct-8, 24 h
In short: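 HCT-8/5-FU cells (1 × 10^6) treated in duplicate for 24 h with 0.25, 0.5 or 1 µM test compound or 1 µM reference, with or without PTIO. Lysates immunoprecipitated overnight at 4 °C with anti-nitrotyrosine antibody on protein G beads. Eluates blotted with specific anti-Pgp, anti-MRP1 or anti-BCRP antibodies and quantified by densitometry. Mean ± SD of three experiments.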

[13] = test system: HCT-8; experiment: Induction of apoptosis in human HCT8 cells incubated for 24 hrs by FITC-Annexin-V and propidium iodide staining based flow cytometry; assay type: functional, cell-based
[14] = test system: HCT-8; experiment: Inhibition of BCRP protein expression in FU-resistant human HCT8 cells at 1 uM in presence of NO scavenger carboxy-PTIO incubated for 24 hrs by Western blotting method; assay type: functional, cell-based; in short: as §1
[15] = test system: Mus musculus; experiment: Toxicity in ICR mouse assessed as mouse mortality incidence at 0.60 x 10^3 to 2.38 x 10^3 umol/kg administered as single dose via oral gavage measured up to 14 days post treatment; assay type: organism-based; details: in vivo, 336 h
In short: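 Adult ICR mice of either sex were randomised and given a single oral gavage dose of 500, 1000, 1500 or 2000 mg/kg in cremophor-EL/DMSO/PBS (1:1:8). Survival, behaviour, water and food intake, body weight and activity were monitored for up to 14 days. Body weights were taken on days 0, 7 and 14.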

[16] = test system: HCT-8; experiment: Antitumor activity against FU-resistant human HCT8 cells xenografted in nude BALB/c mouse assessed as reduction in tumor volume at 17.8 to 35.7 umol/kg administered as via oral gavage daily for 21 days; assay type: functional
In short: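 Male BALB/c nude mice, 6–8 weeks old, inoculated s.c. in the right flank with HCT-8/5-FU cells (2 × 10^6). Once tumors reached 180–200 mm3 (days 9–11), mice were randomized (n = 8) to daily oral gavage for 21 days in cremophor-EL/DMSO/PBS (1:1:8). Tumor volume = W2(L/2), caliper-measured every other day, blinded; tumors weighed at end.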

[17] = test system: Mus musculus; experiment: Toxicity in nude BALB/c mouse xenografted with FU-resistant human HCT8 cells assessed as abnormal color changes in lung at 17.8 to 35.7 umol/kg administered as via oral gavage daily for 21 days; assay type: organism-based, HCT-8; details: in vivo, 504 h; in short: as §2
[18] = Toxicity in male ICR mouse assessed as mouse mortality at 2.38 x 10^3 umol/kg administered as single dose via oral gavage measured up to 14 days post treatment; assay type: organism-based; details: in vivo
In short: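 Female or male adult ICR mice, 10 per sex group, were randomised and given a single oral gavage dose of 2,000 mg/kg in cremophor-EL/DMSO/PBS (1:1:8). Total mortality was recorded over days 1–14, and body weight on days 0, 7 and 14 as mean ± SD.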

[19] = test system: HCT-8; experiment: Inhibition of MRP1 protein expression in FU-resistant human HCT8 cells at 1 uM in presence of NO scavenger carboxy-PTIO incubated for 24 hrs by Western blotting method; assay type: functional, cell-based; in short: as §1
[20] = test system: HCT-8; experiment: Inhibition of ERK protein phosphorylation in human HCT8 cells at 0.25 to 1 uM incubated for 24 hrs by Western blotting method; assay type: cell-based; in short: as §1
[21] = test system: HCT-8; experiment: Induction of nitric oxide release in 5-FU resistant human HCT8 cells at 100 uM incubated for 150 mins by Griess assay; assay type: functional, cell-based
In short: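 Cells (1 × 10^6/well) treated in triplicate with compound at 100 µM for 150 min. Lysates mixed with Griess reagent for 10 min at 37 °C and read at 540 nm. Nitrite quantified from a sodium nitrite standard curve; 0.4% DMSO-treated cells served as background. Mean ± SD of three experiments.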

[22] = test system: Mus musculus; experiment: Toxicity in nude BALB/c mouse xenografted with FU-resistant human HCT8 cells assessed as abnormal color changes in heart at 17.8 to 35.7 umol/kg administered as via oral gavage daily for 21 days; assay type: organism-based, HCT-8; details: in vivo, 504 h; in short: as §2

Signal transducer and activator of transcription 3 (Homo sapiens), sequence (P40763 whole entry): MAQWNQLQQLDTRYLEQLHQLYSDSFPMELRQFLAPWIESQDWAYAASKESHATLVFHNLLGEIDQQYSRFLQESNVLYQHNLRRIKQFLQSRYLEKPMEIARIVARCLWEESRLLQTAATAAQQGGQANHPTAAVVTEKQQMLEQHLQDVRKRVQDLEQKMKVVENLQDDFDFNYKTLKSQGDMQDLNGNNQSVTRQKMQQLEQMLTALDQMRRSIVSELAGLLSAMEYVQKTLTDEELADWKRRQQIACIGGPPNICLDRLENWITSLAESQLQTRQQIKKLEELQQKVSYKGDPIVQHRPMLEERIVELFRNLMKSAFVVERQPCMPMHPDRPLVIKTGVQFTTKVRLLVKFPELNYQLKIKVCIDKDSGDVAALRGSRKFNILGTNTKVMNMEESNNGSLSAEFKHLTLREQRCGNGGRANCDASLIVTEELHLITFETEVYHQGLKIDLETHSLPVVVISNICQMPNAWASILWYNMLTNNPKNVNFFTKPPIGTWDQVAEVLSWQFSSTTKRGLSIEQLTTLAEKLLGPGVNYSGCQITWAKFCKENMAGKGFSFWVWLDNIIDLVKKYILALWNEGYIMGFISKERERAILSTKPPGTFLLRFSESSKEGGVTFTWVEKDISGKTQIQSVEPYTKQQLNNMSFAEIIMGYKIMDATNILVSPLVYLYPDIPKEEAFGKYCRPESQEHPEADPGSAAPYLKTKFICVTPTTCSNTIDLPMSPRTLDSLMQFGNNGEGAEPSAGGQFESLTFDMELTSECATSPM
ATP-dependent translocase ABCB1, sequence (P08183 whole entry): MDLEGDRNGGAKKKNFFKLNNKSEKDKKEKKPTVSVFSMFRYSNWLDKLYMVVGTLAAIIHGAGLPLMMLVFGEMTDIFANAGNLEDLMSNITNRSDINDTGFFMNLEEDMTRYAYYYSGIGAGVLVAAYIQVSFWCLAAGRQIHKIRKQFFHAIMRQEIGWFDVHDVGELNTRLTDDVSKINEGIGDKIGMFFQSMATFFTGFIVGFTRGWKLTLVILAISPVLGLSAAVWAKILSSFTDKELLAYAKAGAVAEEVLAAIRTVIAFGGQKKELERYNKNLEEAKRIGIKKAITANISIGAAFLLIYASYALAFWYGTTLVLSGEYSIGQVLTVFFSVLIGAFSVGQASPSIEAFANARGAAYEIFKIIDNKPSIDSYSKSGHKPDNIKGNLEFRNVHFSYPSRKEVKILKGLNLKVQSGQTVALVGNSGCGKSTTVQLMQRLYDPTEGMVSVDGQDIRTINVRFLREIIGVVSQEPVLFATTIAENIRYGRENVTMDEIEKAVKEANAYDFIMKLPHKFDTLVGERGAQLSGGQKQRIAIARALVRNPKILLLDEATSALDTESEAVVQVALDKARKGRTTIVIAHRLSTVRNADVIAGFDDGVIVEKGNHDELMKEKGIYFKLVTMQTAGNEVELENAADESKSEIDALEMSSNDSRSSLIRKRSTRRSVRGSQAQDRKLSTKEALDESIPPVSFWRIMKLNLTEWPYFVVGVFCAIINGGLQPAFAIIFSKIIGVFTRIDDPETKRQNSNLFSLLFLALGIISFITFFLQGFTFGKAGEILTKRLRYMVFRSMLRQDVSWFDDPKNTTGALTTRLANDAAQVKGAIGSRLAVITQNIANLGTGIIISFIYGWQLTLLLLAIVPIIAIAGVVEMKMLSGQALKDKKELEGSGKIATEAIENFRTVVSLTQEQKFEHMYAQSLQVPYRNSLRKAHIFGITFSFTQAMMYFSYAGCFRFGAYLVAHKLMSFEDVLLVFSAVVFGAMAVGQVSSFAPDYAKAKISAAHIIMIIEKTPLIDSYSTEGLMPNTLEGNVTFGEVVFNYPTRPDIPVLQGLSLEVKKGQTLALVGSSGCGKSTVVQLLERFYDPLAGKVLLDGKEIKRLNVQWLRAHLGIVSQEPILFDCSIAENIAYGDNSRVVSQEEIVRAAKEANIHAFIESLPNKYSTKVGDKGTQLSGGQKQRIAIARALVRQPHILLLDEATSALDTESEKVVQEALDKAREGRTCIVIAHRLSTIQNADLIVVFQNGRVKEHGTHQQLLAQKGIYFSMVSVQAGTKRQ

With COC(=O)[C@]12CCC(C)(C)C[C@H]1[C@H]1C(=O)C=C3[C@@]4(C)C=C(C#N)C(=O)C(C)(C)[C@@H]4CC[C@@]3(C)[C@]1(C)CC2 [BARDOXOLONE METHYL] the inhibition [1] was “Active”, the inhibition [2] was “Active” and the Activity [3] was “Non-toxic”. The Activity [4] was “Non-toxic”, the inhibition [5] was “Active” and the inhibition [6] was “inactive”. For the same molecule, the Activity [7] was “Non-toxic” and the Activity [8] was “Non-toxic”.
In the case of CC1(C)CC[C@]2(C(=O)NCC(=O)OCC#CCOc3no[n+]([O-])c3S(=O)(=O)c3ccccc3)CC[C@]3(C)[C@H](C(=O)C=C4[C@@]5(C)C=C(C#N)C(=O)C(C)(C)[C@@H]5CC[C@]43C)[C@@H]2C1, the Activity [9] is reported as 31.9 g, the Activity [10] is reported as “Non-toxic” and the inhibition [11] is reported as “inactive”. The Activity [12] was “Dose-dependent effect”, the Activity [13] was “Dose-dependent effect” and the inhibition [14] was “inactive”. The Activity [15] was “Non-toxic”, the inhibition [16] was “Dose-dependent effect” and the Activity [17] was “Non-toxic”. For the same molecule, the mortality at 336 h [18] was 0%, the inhibition [19] was “inactive” and the inhibition [20] was “Dose-dependent effect”. The Activity [21] was “Active” and the Activity [22] was “Non-toxic”.
